Most compounds without a hit are left out; they make up all but 1.5% or so of the library.
bovine MsrA act: bovine MsrA enzyme activators, primary screen, biochemical, absorbance, HTS | purified bovine MsrA, absorbance read-out | activation, % at 10.6 µM | 0.3% of 360,000 active | AID 602163, 2012; in the data active means activation above about 7.5%;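 further: 0% = vehicle and 100% = reference activator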
MsrA inh: bovine MsrA enzyme inhibitors, primary screen, biochemical, absorbance, HTS; Methionine sulfoxide reductase A (Bos taurus); purified bovine MsrA, absorbance read-out; inhibition, % at 15.5 µM; 0.75% of 360,000 active; AID 651718, 2012;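 further: 0% = vehicle wells with enzyme and 100% = reference inhibitor wells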
TbMetRS inhib: T. brucei MetRS inhibitors, primary screen, biochemical, luminescence. purified T. brucei MetRS, ATP depletion, Kinase-Glo luminescence. inhibition, % at 11.9 µM. 0.4% of 360,000 active. methionyl-tRNA synthetase (Trypanosoma brucei brucei);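 active means inhibition above a per-plate cutoff of the control wells' mean inhibition plus 3 SD, cut at about 5.5% in these data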;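 further: 0% = DMSO wells median and 100% = median of wells with control inhibitor compound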
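Dosing: 11.9 µM single point; system: parasite MetRS enzyme; technique: luminescence of leftover ATP; times: 15 min enzyme-compound preincubation, 2 h reaction, 10 min detection, 25 °C; replicates: each compound tested once; read-out basis: percent inhibition relative to median high and low control wells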
proCasp3 act: activators of human procaspase-3 D3A mutant, primary screen, biochemical, absorbance, PC-3 D3A mutant, single concentration. recombinant procaspase-3 D3A, Ac-DEVD-pNA absorbance 405 nm. activation, % at 8.5 µM. 0.11% of 330,000 active. Caspase-3 (Homo sapiens), P42574. AID 463141, 2010;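 active means activation above the mean of all tested compounds plus 3 SD, cut at about 21% in these data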;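 further: 0% = DMSO alone and 100% = DMSO wells spiked with extra 5 µM PC-3 D3A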
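Evaluation: percent activation relative to control range; Material: Procaspase-3 D3A mutant, all three cleavage aspartates alanine; Compound: single dose, 8.5 µM nominal compound, 0.8% DMSO; Replication: one well per compound; Signal: absorbance at 405 nm, 0 and 120 min; Schedule: 1 h preincubation plus 2 h reaction at 25 °C.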
proCasp7 act: procaspase-7 activators, primary screen, counter-screen for procaspase-3 activator project, biochemical, absorbance, HTS, human; Caspase-7 (Homo sapiens), P55210; recombinant procaspase-7, Ac-DEVD-pNA absorbance 405 nm; D23A/D198A/D206A triple mutant, cannot self-cleave; scale: DMSO 0, 5 µM enzyme 100; activation, % at 8.5 µM; 0.093% of 330,000 active;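 active means percent activation above the screen-wide mean plus 3 SD, cut at about 25% in these data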
Target sequence (P55210 whole entry D23A/D198A/D206A): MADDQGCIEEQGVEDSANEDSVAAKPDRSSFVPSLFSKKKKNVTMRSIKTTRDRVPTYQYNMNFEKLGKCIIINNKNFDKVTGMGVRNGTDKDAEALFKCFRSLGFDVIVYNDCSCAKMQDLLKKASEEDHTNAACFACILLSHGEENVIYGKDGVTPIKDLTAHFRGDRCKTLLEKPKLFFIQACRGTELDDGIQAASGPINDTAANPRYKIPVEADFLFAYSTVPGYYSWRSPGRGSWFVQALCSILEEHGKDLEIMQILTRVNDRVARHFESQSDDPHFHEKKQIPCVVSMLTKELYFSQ
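buffer or medium = Zinc-free HEPES/NaCl buffer, pH 7.4 | material = Procaspase-7 triple mutant (PC-7 D3A) | input = 2 µM procaspase-7 mutant as dispensed | signal = Epi-absorbance of released pNA at 405 nm, two timepoints | timing = 1 h preincubation, 2 h reaction | replicates = singlicate compound testing | evaluation = % activation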
MsrA conf: bovine MsrA inhibitors, retest, confirmation, biochemical, absorbance, HTS; inhibition, % at 15.5 µM; 41% of 2,300 active; purified bovine MsrA, absorbance read-out; AID 651822, 2012; shares compounds with MsrA inh;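 further: coupled to thioredoxin reductase with NADPH and selenocystamine and DMSO as substrate; 0% = vehicle only and 100% = full effect of reference inhibitor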
The depositor's hits bear a star; nt = not tested or not shown. Unless noted, no stated cut-off is given here; in the data, active means inhibition above about 4.5%; inactive means the rest.

SMILES | bovine MsrA act | MsrA inh | TbMetRS inhib | proCasp3 act | proCasp7 act | MsrA conf
CC(C)(CO)Nc1ccc([N+](=O)[O-])cc1[N+](=O)[O-] | 3 | 5.3* | 0 | -4 | 2 | 4
COc1cc(OC)c(OC)cc1/C=N/NC(=S)NCC1CCCO1 (centres undefined) | -1 | 5.9* | 0 | 3 | -8 | 4.9*
CC(=C/c1ccccc1)/C=N/Nc1nc(N2CCOCC2)nc(N2CCOCC2)n1 | -1 | 2 | 0 | 1 | -3 | nt
Fc1ccc(/C=C/c2nnc(-c3cccs3)o2)cc1 | -5 | 5.2* | -1 | 7 | 0 | 2
CCOc1ccc(/C=N/n2nnnc2N)cc1OCC | -4 | 4.8* | 2 | 0 | 5 | 2
Cc1ccc(/C=N/NC(=O)c2ccncc2)o1 | -2 | 5.7* | 0 | -6 | -2 | 4.6*
COC(=O)[C@]12C[C@H](CC(=O)N3CCN(C(=O)c4ccco4)CC3)C(=O)N(Cc3ccc4c(c3)OCO4)C1=C[C@H](COCc1ccccc1)O[C@@H]2C | nt | 0 | nt | nt | nt | nt
O=Cc1c[nH]c2cccc(OCc3ccccc3)c12 | -3 | -1 | 0 | nt | nt | nt
Nc1ccc(-c2nc3c(ccc4ccccc43)[nH]2)cc1 | -3 | 2 | 1 | -7 | 2 | nt
CCCS(=O)(=O)c1c(S(=O)(=O)CCC)c2c(N)cccn2c1C(=O)OC | -13 | 5.2* | -1 | -2 | 12 | 1
Cc1ccc(C2C(C#N)=C(N)Oc3cc(N)ccc32)cc1 (centres undefined) | -4 | 0 | 0 | -17 | -17 | nt
Cc1cc(C)c2nc(C(F)(F)F)nc(N3CC(C)OC(C)C3)c2c1 (centres undefined) | -2 | 14* | 0 | -5 | 4 | 21*
COc1ccc(NC(=O)C2=CC(c3ccc(OC)cc3)=NS(=O)(=O)N2C)cc1 | -2 | 5.4* | 1 | 7 | 12 | 2
COc1cc(-c2c(C#N)c(N)nc3c2CCCC3)ccc1O | -1 | 0 | -1 | -5 | -4 | nt
N#CC1=C(N)Oc2cc3ccccc3cc2C1c1cccnc1 (centres undefined) | -5 | 7.6* | -2 | -3 | -1 | 2
O=C(N[C@H](C(=O)N1CCC[C@H]1C(=O)NCc1ccccc1)c1ccccc1)c1ccc(Cl)c(Cl)c1 | nt | 0 | nt | nt | nt | nt
COCCN(CCOC)C(=O)[C@@H](Cc1ccccc1)NC(=O)[C@H]1O[C@@H](n2ccc(N)nc2=O)[C@H](O)[C@@H]1O | nt | 0 | nt | nt | nt | nt
O=C(O)c1ccc(-c2nc3ccccc3[nH]2)cc1 | -3 | 1 | 3 | -4 | 6 | nt
C#CCNC(=O)C[C@H]1C[C@@]2(C(=O)OC)C(=C[C@H](COCc3ccccc3)O[C@@H]2C)N(CCC2=CCCCC2)C1=O | nt | 0 | nt | nt | nt | nt
COCC(C)N=Cc1c(O)[nH]c2ccccc12 (centres undefined) | -4 | 3 | -1 | -3 | 8 | nt
Nc1nonc1-n1nnc(C(=O)N/N=C/c2ccco2)c1-c1ccccc1 | -9 | 2 | -1 | -6 | 7 | nt
COc1ccc(/C=N/NC(=O)C(=O)N2CCCC2)cc1 | -2 | 0 | 0 | 4 | 2 | nt
Cc1cc[n+](-c2[nH]c(=O)sc2/C=N/N=C(\[O-])c2ccccc2)cc1 | -6 | 5.0* | 0 | 0 | 5 | 4
CCOc1ccc(N(C)S(=O)(=O)c2cc(-c3cc(C)no3)ccc2CC)cc1 | -2 | 15* | 0 | 4 | 4 | 15*
NS(=O)(=O)c1cc(C(=O)OCC(=O)Nc2ccc(Cl)cc2[N+](=O)[O-])ccc1Cl | -12 | 0 | 0 | -6 | 2 | nt
O=C1CC(C(=O)O)S/C(=N\N=C\c2ccc(Br)cc2)N1 (centres undefined) | -16 | 4.9* | -1 | 1 | -11 | 3
CNc1ncnc(Sc2nc(N)nc3nc[nH]c23)c1[N+](=O)[O-] | -10 | 5.3* | 0 | nt | nt | 5.5*
CCOC(=O)c1nnsc1Nc1ccc(C)c(C)c1 | 0 | 8.2* | 2 | -8 | 12 | 7.0*
Cc1cccc(S(=O)(=O)N2CCC[C@H]2C(=O)N2CCC[C@@H]2C(=O)NCc2ccccc2)c1 | nt | 0 | nt | nt | nt | nt
COc1ccccc1CNc1nc(NCc2cccc(OC)c2OC)c2sccc2n1 | -1 | -1 | 0 | nt | nt | nt
